Calls of active or inactive are those of the source. The calls are words filed in the database; no cut-off is given here.
Assays:
Caspase-3 (Homo sapiens) [1] = molecular target: T1, Caspase-3 (Homo sapiens) (UniProt P42574); assay: Second-order inhibition rate of caspase-3 was determined by progress curve method
T1 sequence (whole entry): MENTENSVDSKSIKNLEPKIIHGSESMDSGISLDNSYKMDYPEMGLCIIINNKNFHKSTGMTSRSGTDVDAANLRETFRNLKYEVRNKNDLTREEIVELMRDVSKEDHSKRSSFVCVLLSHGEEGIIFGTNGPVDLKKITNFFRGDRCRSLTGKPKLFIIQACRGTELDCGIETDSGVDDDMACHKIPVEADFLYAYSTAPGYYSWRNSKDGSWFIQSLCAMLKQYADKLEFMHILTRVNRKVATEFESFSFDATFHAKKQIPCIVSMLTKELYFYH
Outline: (§1)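 Caspases-3, -6 and -8 were assayed in 50 mM HEPES, 100 mM NaCl, 0.1% (w/v) CHAPS, 10% (w/v) sucrose and 10 mM DTT, pH 7.4. Substrate: Cbz-DEVD-AFC or Cbz-DEVD-AMC.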

[2] = molecular target: Granzyme B (Homo sapiens) (UniProt P10144); assay: Tested for inhibition of granzyme B by the compound
Sequence of Granzyme B (Homo sapiens) (P10144 whole entry): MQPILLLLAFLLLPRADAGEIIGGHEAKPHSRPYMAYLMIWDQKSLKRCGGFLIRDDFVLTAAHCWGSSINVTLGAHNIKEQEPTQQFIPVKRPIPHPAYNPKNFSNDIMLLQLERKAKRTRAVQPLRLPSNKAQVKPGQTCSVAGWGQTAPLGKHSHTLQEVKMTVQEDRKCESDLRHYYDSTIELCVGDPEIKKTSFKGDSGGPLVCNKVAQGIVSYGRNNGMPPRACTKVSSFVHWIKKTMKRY

Pepsin A (Sus scrofa) = Pepsin A (Sus scrofa) (UniProt P00791); assay: Tested for inhibition of porcine pepsin by the compound; NI = No Inhibition
Sequence of Pepsin A (Sus scrofa) (P00791 60-385 limits assumed): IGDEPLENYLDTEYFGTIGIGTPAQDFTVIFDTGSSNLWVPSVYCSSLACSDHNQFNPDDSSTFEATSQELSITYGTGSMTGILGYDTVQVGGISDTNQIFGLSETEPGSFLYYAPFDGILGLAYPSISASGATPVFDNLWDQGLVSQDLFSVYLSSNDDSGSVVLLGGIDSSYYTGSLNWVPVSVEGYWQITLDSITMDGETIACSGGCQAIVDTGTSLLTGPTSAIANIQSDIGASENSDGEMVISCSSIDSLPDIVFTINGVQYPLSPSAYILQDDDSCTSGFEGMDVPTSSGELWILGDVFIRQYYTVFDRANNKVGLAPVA

[3] = molecular target: Cathepsin B (Homo sapiens) (UniProt P07858); assay: Tested for inhibition of cathepsin B by the compound; NI = No Inhibition
[4] = molecular target: Plasmepsin II (Plasmodium falciparum) (UniProt P46925); assay: Inhibition of plasmepsin-2 from Plasmodium falciparum; NI = No Inhibition
Sequence of Plasmepsin II (Plasmodium falciparum) (P46925 125-453 limits assumed): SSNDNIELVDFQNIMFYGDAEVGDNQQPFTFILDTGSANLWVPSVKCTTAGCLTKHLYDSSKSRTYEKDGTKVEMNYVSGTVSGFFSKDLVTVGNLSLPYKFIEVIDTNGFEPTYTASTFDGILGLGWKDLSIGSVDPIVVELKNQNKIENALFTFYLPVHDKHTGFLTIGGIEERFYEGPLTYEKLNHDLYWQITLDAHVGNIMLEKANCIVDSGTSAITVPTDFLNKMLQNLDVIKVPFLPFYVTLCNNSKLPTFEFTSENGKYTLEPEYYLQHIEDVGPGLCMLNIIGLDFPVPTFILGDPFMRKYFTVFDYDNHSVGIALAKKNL

[5] = molecular target: Human immunodeficiency virus type 1 protease (Human immunodeficiency virus 1) (UniProt Q72874); assay: Tested for inhibition of HIV-1 protease by the compound; NI = No Inhibition
[6] = molecular target: Cathepsin D (Homo sapiens) (UniProt P07339); assay: Tested for inhibition of human cathepsin D by the compound; NI = No Inhibition
Sequence of Cathepsin D (Homo sapiens) (P07339 65-162 limits assumed): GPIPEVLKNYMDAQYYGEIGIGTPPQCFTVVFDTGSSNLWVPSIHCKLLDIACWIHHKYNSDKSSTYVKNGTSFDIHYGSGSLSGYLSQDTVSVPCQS
Sequence of Cathepsin D (Homo sapiens) (P07339 169-412 limits assumed): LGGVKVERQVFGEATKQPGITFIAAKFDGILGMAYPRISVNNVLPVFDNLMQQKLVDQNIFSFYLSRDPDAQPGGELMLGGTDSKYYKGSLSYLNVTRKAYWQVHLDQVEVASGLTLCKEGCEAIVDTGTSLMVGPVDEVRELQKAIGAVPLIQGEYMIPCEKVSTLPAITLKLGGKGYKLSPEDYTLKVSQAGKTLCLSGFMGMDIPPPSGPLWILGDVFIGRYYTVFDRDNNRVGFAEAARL

[7] = Tested for inhibition of chymotrypsinogen by the compound; NI = No Inhibition
Caspase-8 (Homo sapiens) [8] = molecular target: Caspase-8 (Homo sapiens) (UniProt Q14790); assay: Second-order inhibition rate of caspase-8 was determined by progress curve method; outline: as §1
Sequence of Caspase-8 (Homo sapiens) (Q14790 217-374 limits assumed): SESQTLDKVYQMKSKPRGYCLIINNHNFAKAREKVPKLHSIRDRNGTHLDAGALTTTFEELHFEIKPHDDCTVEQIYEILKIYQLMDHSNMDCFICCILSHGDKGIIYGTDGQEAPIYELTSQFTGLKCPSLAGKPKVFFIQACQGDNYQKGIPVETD
Sequence of Caspase-8 (Homo sapiens) (Q14790 385-479 limits assumed): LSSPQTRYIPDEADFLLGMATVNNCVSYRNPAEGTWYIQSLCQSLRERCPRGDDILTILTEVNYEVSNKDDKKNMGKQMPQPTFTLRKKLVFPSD

Caspase-6 (Homo sapiens) [9] = molecular target: T2, Caspase-6 (Homo sapiens) (UniProt P55212); assay: Second-order inhibition rate of caspase-6 was determined by progress curve method; outline: as §1
T2 sequence (whole entry): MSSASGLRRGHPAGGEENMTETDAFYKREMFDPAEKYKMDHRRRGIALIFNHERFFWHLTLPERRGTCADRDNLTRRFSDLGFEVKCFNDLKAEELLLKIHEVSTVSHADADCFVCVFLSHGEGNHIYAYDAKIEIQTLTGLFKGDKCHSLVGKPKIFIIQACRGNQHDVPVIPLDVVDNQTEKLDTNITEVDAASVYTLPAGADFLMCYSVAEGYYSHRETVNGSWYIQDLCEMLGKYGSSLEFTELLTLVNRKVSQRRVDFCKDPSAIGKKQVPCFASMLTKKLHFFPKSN

Papain (Carica papaya) [10] = molecular target: T3, Papain (Carica papaya) (UniProt P00784); assay: Tested for inhibition of papain by the compound; NI = No Inhibition
T3 sequence (whole entry): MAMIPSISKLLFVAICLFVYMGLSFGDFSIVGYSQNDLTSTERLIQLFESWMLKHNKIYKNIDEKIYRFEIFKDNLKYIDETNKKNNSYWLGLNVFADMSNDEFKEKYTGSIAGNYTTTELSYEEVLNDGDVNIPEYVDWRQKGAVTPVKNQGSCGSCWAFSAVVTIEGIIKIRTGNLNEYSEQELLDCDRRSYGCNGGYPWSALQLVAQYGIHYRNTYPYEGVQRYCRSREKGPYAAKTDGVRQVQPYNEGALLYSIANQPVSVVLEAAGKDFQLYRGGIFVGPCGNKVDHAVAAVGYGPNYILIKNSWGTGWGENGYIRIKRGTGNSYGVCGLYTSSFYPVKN

Caspase-1 (Homo sapiens) = molecular target: T4, Caspase-1 (Homo sapiens) (UniProt P29466); assay: Second-order inhibition rate of caspase-1 was determined by progress curve method
T4 sequence (whole entry): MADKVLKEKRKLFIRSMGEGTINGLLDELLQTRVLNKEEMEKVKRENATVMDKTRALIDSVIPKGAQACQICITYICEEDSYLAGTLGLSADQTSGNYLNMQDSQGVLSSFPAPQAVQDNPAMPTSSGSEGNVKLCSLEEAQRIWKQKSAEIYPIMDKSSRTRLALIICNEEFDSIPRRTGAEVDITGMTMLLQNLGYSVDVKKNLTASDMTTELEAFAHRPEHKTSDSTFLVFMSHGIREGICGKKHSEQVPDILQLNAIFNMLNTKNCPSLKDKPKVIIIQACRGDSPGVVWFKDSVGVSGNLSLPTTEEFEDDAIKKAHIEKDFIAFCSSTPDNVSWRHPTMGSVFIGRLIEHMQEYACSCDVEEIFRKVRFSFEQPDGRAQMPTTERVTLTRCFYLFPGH
Outline: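 Caspase-1 assay buffer: 100 mM HEPES, 0.5 mM EDTA, 20% (v/v) glycerol, 5 mM DTT, pH 7.5. Substrate: Ac-YVAD-AMC.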

Cathepsin B [11] = assay: Tested for inhibition of cathepsin B by the compound; NI = No Inhibition
Cathepsin B [12] = assay: Tested for inhibition of cathepsin B by the compound
[13] = molecular target: Cathepsin B (Homo sapiens) (UniProt P07858); assay: Tested for inhibition of cathepsin B by the compound
Papain (Carica papaya) [14] = molecular target: T3, Papain (Carica papaya); assay: Tested for inhibition of papain by the compound
[15] = molecular target: Human immunodeficiency virus type 1 protease (Human immunodeficiency virus 1) (UniProt Q72874); assay: Tested for inhibition of HIV-1 protease; NI = No Inhibition
[16] = molecular target: Granzyme B (Homo sapiens) (UniProt P10144); assay: Tested for inhibition of granzyme B by the compound; NI = No Inhibition
[17] = Tested for inhibition of chymotrypsinogen by the compound; ND = Not determined
Caspase-6 (Homo sapiens) [18] = molecular target: T2, Caspase-6 (Homo sapiens); assay: Second-order inhibition rate of caspase-6 was determined by progress curve method; No inhibition; outline: as §1
Caspase-3 (Homo sapiens) [19] = molecular target: T1, Caspase-3 (Homo sapiens); assay: Second-order inhibition rate of caspase-3 was determined by progress curve method; No inhibition; outline: as §1
Caspase-8 (Homo sapiens) [20] = molecular target: Caspase-8 (Homo sapiens) (UniProt Q14790); assay: Second-order inhibition rate of caspase-8 was determined by progress curve method; No inhibition; outline: as §1

SMILES | k2 (Caspase-3 (Homo sapiens) [1]) [M⁻¹ s⁻¹] | k obs / 1 [2] [M⁻¹ s⁻¹] | k obs / 1 (Pepsin A (Sus scrofa)) | k obs / 1 [3] | k obs / 1 [4] | k obs / 1 [5] | k obs / 1 [6] | k obs / 1 [7] | k2 (Caspase-8 (Homo sapiens) [8]) [M⁻¹ s⁻¹] | k2 (Caspase-6 (Homo sapiens) [9]) [M⁻¹ s⁻¹] | k obs / 1 (Papain (Carica papaya) [10]) | k2 (Caspase-1 (Homo sapiens)) [M⁻¹ s⁻¹] | k obs / 1 (Cathepsin B [11]) | other results
CCOC(=O)[C@@H]1O[C@H]1C(=O)N(CC(=O)O)NC(=O)[C@@H](NC(=O)C(CCC(=O)O)NC(=O)[C@H](CC(=O)O)NC(=O)OCc1ccccc1)C(C)C (stereo partly specified) | 464000 | < 0.1 | inactive | inactive | inactive | inactive | inactive | inactive | 785 | 475 | inactive | 4320 | inactive | –
CC(C)[C@H](NC(=O)CCc1ccccc1)C(=O)N[C@@H](C)C(=O)NN(CC(=O)O)C(=O)[C@H]1O[C@@H]1CCc1ccccc1 | – | – | – | inactive | – | – | – | inactive | – | – | inactive | 300 | inactive | –
CC(C)[C@H](NC(=O)CCc1ccccc1)C(=O)N[C@@H](C)C(=O)NN(CC(=O)O)C(=O)[C@H]1O[C@@H]1C(=O)OCc1ccccc1 (stereo in doubt) | 680 | – | – | – | – | – | – | 21 M⁻¹ s⁻¹ | – | – | – | 18100 | – | k obs / 1 (Cathepsin B [12]): No inhibition; k obs / 1 [13]: < 10 M⁻¹ s⁻¹; k obs / 1 (Papain (Carica papaya) [14]): < 10 M⁻¹ s⁻¹
CCOC(=O)[C@@H]1O[C@H]1C(=O)N(CC(=O)O)NC(=O)[C@@H](NC(=O)C(CCC(=O)O)NC(=O)[C@H](CC(C)C)NC(=O)OCc1ccccc1)[C@@H](C)O (stereo partly specified) | 3250 | – | – | inactive | – | – | – | 15 M⁻¹ s⁻¹ | 34700 | 4390 | inactive | 19600 | inactive | –
CCOC(=O)[C@H]1O[C@@H]1C(=O)N(CC(=O)O)NC(=O)[C@H](C)NC(=O)[C@@H](NC(=O)CCc1ccccc1)C(C)C | 1040 | – | inactive | – | inactive | – | inactive | – | 1570 | 75 | – | 32200 | – | k obs / 1 [15]: inactive
CCOC(=O)[C@H]1O[C@@H]1C(=O)N(CC(=O)O)NC(=O)[C@@H](NC(=O)C(CCC(=O)O)NC(=O)[C@H](CC(C)C)NC(=O)OCc1ccccc1)[C@@H](C)O (stereo partly specified) | 3210 | – | inactive | inactive | inactive | inactive | inactive | 36 M⁻¹ s⁻¹ | 61200 | 8620 | inactive | 25700 | inactive | k obs / 1 [16]: inactive
CCOC(=O)[C@H]1O[C@@H]1C(=O)N(CC(=O)O)NC(=O)[C@@H](NC(=O)[C@H](CCC(=O)O)NC(=O)[C@H](CC(=O)O)NC(=O)OCc1ccccc1)C(C)C | 1.07e+06 | < 0.1 | – | inactive | – | – | – | 46 M⁻¹ s⁻¹ | 95500 | 5440 | inactive | 11800 | inactive | –
CCOC(=O)[C@H]1O[C@@H]1C(=O)N(CC(=O)O)NC(=O)[C@@H](NC(=O)[C@H](CCC(=O)O)NC(=O)OCc1ccccc1)C(C)C | 50500 | – | inactive | – | inactive | inactive | inactive | – | 195000 | 4180 | – | 58500 | – | k obs / 1 [17]: 86 M⁻¹ s⁻¹
CCOC(=O)[C@H]1O[C@@H]1C(=O)N(CC(=O)O)NC(=O)[C@@H](NC(=O)[C@H](CCC(=O)O)NC(=O)[C@@H](NC(=O)OCc1ccccc1)[C@@H](C)CC)[C@@H](C)O | 4080 | 0.65 | inactive | inactive | inactive | inactive | inactive | – | 52800 | 45800 | – | 12400 | inactive | –
CC(C)[C@H](NC(=O)CCc1ccccc1)C(=O)N[C@@H](C)C(=O)NN(CC(=O)O)C(=O)[C@H]1O[C@@H]1C(=O)OCc1ccccc1 (stereo in doubt; 23d(S,S)) | 1470 | < 0.3 | inactive | – | inactive | inactive | inactive | – | 1560 | 165 | – | 52100 | – | k obs / 1 [13]: < 10 M⁻¹ s⁻¹
CC(C)[C@H](NC(=O)CCc1ccccc1)C(=O)N[C@@H](C)C(=O)NN(CC(=O)O)C(=O)[C@@H]1O[C@H]1C(=O)NCCc1ccccc1 | – | – | – | – | – | – | – | – | – | – | – | 950 | – | k2 (Caspase-6 (Homo sapiens) [18]): inactive; k2 (Caspase-3 (Homo sapiens) [19]): inactive; k2 (Caspase-8 (Homo sapiens) [20]): inactive
